Bioassay records: PubChem BioAssay, Broad Institute
Most compounds without a hit are left out; they make up all but 1.7% or so of the library.
F508del corr – CFTR F508del correction in bronchial cells; CFBE cells, YFP halide quenching; stimulated with forskolin plus potentiator P3; % fluorescence drop versus neutral controls; activity (quench increase), % at 7.58 µM; actives 0.36% (n = 350,000); AID 720511;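 active = mean added fluorescence quench of at least 8% versus neutral control, with both replicates also reaching 8%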;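 also: cells transiently co-express mutant CFTR-F508del with the halide-sensitive YFP; corrector assay measuring rescue of mutant channel to the surface after 24 h compound exposure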
Cneo AK release – causes C. neoformans cell lysis. lysis activity, % at 15 µM. actives 0.2% (n = 360,000). adenylate kinase release luminescence, 4 h; normalised: neutral wells 0, clomiphene wells 100;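 active = mean lysis activity across replicates of at least 80%, whatever share of replicates individually reach that level; inactive = mean lysis activity below 80%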
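Material – log-phase Cryptococcus neoformans yeast cells · Input – 5 × 10^6 yeast cells/mL · Medium – fresh YPD growth medium · Doses – single compound concentration per well · Timing – static 4 h at 37 °C with compound, 1 h detection · Detection – adenylate kinase release luminescence · Read-out – signal increase indicating cell lysis · Control set – Clomiphene as positive lysis control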
CaV13 ICDI inh – Primary screen for inhibitors of IQ motif and Ca2+-dependent inactivation inhibitor domain binding in CACNA1D, Förster resonance energy transfer in living cells, … | HEK cells, CFP/YFP FRET ICDI-IQ, plate reader, 10 min; percent FRET-ratio fall versus neutral wells | inhibition, % at 12.3 µM | actives 0.098% (n = 340,000) | AID 743397;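 active = mean replicate inhibition of at least 30% and at least 1% of replicates passing that level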;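 also: 0% = median of the neutral control wells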
Ecoli rRNA inh – selective bacterial rRNA inhibition in E. coli; E. coli WT GFP vs humanized-ribosome RFP mutants, fluorescence, 24 h; active compounds read low; DMSO median 0, no signal -100; GFP signal change (wild-type ribosome), % (concentration not given with the values); actives 1.6% (n = 350,000);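 active = significant combined selectivity score with lowered wild-type GFP, culture density cut under 30%, mutant RFP and density less affected; inactive = any of these conditions unmet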
* hit, by the source's call; . = not tested or not shown; + = active, no number.

SMILES | F508del corr | Cneo AK release | CaV13 ICDI inh | Ecoli rRNA inh
FC(F)Oc1ccc(-n2cc(-c3ccccc3)[n+]3c2CCCCC3)cc1 | 0 | . | -3 | -28*
COc1ccc(Cn2cc(CN3CC(N4CCN(Cc5ccccc5F)CC4)CS3(=O)=O)nn2)cc1 (stereo not drawn) | -3 | . | -5 | -1
C/C=C/c1cnc2c(c1)C(=O)N([C@H](C)CO)C[C@H](C)[C@H](CN(C)C(=O)C1CCOCC1)O2 | 0 | -8 | . | -2
O=C(Nc1cccc(F)c1)N1CCCCN2[C@H](CO)[C@@H](c3ccc(-c4ccccc4F)cc3)[C@H]2C1 | 0 | 11 | . | -56
C[C@@H]1CN([C@@H](C)CO)C(=O)c2cc(C#CCN(C)C)cnc2O[C@H]1CN(C)C(=O)Nc1cccc(F)c1 | 0 | 0 | . | 4
CCCC(=O)Nc1ccc2c(c1)C(=O)N(C)[C@@H]1CC[C@H](CC(=O)NCC3CC3)O[C@H]1CO2 | 2 | 59 | . | 3
CN(C)C(=O)[C@H]1[C@H](CO)[C@H]2Cn3c(ccc(-c4ccc(F)cc4)c3=O)[C@@H]1N2CCc1ccccc1 | -1 | -1 | . | -8
C[C@@H]1CCCCO[C@H](CN(C)C(=O)c2ccccc2)[C@@H](C)CN([C@@H](C)CO)C(=O)c2cc(NC(=O)Cc3ccccc3)ccc2O1 | 1 | -1 | . | -6
COc1cccc([C@@H]2CC=C(C(=O)O)[C@H](c3ccc(C)cc3)N2S(=O)(=O)c2ccc(C)cc2)c1 | 4 | 4 | -3 | -19*
Cc1ccc(S(=O)(=O)Nc2cccc3c2O[C@H](CN(C)Cc2ccc4c(c2)OCO4)[C@@H](C)CN([C@H](C)CO)C3=O)cc1 | 0 | -6 | . | 0
O=C(CN1C(=O)NC(Cc2ccccc2)C1=O)Nc1ccc(F)cc1 (stereo not drawn) | . | -3 | -6 | .
CN(C)S(=O)(=O)c1cccc(NC(=O)c2n[nH]c(=O)c3ccccc23)c1 | -1 | . | -1 | -26*
COc1ccc(-c2nc(C#N)c(N3CCCCCC3)o2)cc1OC | -1 | . | -9 | -23*
CC(C)N(C[C@H]1N[C@@H](CO)[C@H]1c1ccccc1)C(=O)c1ccccc1 | -1 | -5 | . | .
C[C@H](CO)N1C[C@H](C)[C@@H](CN(C)C(=O)Nc2cccc(F)c2)Oc2ncc(C#CCN(C)C)cc2C1=O | 0 | 0 | . | 3
Cc1ccc(CSCC(=O)N(C)CC(=O)Nc2ccccc2Cl)cc1 | 6 | . | -6 | -21*
c1ccc2oc(-c3[nH]ncc3CN(Cc3ccncc3)CC3CCCO3)cc2c1 (stereo not drawn) | 1 | -1 | -5 | -11
Cc1ccc(-n2nnnc2-c2ccccc2Br)cc1 | 1 | 0 | -6 | -28*
COC(=O)c1c(C(=O)OC)c(-c2ccc(C)cc2)n2c1CCC2 | . | -2 | -8 | .
COCCN(Cc1ccccc1)C(=O)c1cc(-c2ccc(OC)c(OC)c2)nc2ccccc12 | -1 | -1 | -6 | -31*
O=C(N[C@@H](Cc1cccnc1)C(=O)N1CCC[C@H]1C(=O)NCCc1ccccc1Cl)c1cccs1 | -3 | . | -2 | -17*
CC(C)C(=O)Nc1ccc2c(c1)C(=O)N(C)[C@@H]1CC[C@H](CC(=O)NCc3ccccc3)O[C@H]1CO2 | -2 | 15 | . | 4
O=C1/C(=C/c2ccccc2F)SC(=S)N1CCC(=O)N1CCCCC1CCO (stereo not drawn) | 0 | 8 | -4 | -23*
O=C(CN1CCN(c2ccc(O)cc2)CC1)Nc1ccccc1C(=O)NCCc1ccccc1 | 3 | 3 | -14 | -25*
CC(C)CC#Cc1cnc2c(c1)C(=O)N([C@@H](C)CO)C[C@@H](C)[C@H](CN(C)Cc1ccccc1C(=O)O)O2 | 5 | -14 | . | -1
C[C@H](CO)N1C[C@H](C)[C@@H](CN(C)C(=O)Nc2ccccc2)OCCCC[C@H](C)Oc2ccc(NC(=O)Nc3ccc(C(F)(F)F)cc3)cc2C1=O | . | . | . | 1
O=C(C1=NN(c2ccccc2)C2C(=O)N(c3ccccc3)C(=O)C12)c1ccccc1 (stereo not drawn) | 4 | . | + | .
O=C(COC(=O)c1n[nH]c2ccccc12)c1cccc(Br)c1 | -1 | 7 | -9 | -38*
